The values below come from publication PMC2717697 (The Journal of General Physiology, 2009).

Residue numbers refer to the chain shown, from its start.

Holding throughout (type): cell-based
The target of assay [1] is T1, E363Q mutant CNGA1 channel (Bos taurus, UniProt Q00194, E363Q).
T1 sequence (Q00194 1-690 E363Q): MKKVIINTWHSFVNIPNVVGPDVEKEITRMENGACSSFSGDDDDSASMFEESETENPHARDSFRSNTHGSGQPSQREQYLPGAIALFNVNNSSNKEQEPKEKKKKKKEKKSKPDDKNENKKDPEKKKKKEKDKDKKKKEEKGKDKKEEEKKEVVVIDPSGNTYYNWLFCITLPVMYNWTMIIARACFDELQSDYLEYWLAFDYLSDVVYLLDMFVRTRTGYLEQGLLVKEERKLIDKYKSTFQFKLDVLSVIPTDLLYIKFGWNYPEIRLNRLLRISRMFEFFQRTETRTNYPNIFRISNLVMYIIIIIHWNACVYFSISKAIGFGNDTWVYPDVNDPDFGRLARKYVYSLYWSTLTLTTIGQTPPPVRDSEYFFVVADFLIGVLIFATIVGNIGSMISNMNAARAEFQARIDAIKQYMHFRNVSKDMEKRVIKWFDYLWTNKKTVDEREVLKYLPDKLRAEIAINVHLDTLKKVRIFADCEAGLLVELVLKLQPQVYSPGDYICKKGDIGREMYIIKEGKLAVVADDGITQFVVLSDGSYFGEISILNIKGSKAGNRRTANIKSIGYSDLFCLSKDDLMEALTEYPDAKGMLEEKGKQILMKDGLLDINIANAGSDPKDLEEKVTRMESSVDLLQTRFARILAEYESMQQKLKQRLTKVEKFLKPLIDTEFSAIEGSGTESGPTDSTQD
Briefly: Block of E363Q single-channel currents by extracellular Mg^2+. In a few lines:
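Xenopus laevis oocytes were collagenase-defolliculated, cRNA-injected, and kept at 18°C. […] E363Q single-channel currents were recorded at 120 or −120 mV with or without 0.1 mM extracellular Mg2+, one patch per trace. Filtering was 1 kHz and sampling 10 kHz. Amplitudes are mean ± SEM, n = 5–20.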

The target of assay [2] is T2, F387A mutant CNGA1 channel (Bos taurus, UniProt Q00194, F387A).
T2 sequence (Q00194 1-690 F387A): T1 sequence (Q00194 1-690 E363Q) with Q363E, F387A
Briefly: Voltage-dependent block by intracellular PhTx, F387A. The method in brief: (§1)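 WT or mutant CNGA1 cRNA was injected into collagenase-defolliculated Xenopus oocytes. […] I-V curves were taken from −80 mV holding with steps of −200 to 200 mV in 10-mV increments. No-cGMP currents were subtracted as background. Recordings were made with or without 10 µM intracellular PhTx, and fraction unblocked (I/Io) was reported as mean ± SEM, n = 4–6.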

For assay [3], the target named is T3, T389A mutant CNGA1 channel (Bos taurus, UniProt Q00194, T389A).
T3 sequence (Q00194 1-690 T389A): T1 sequence (Q00194 1-690 E363Q) with Q363E, T389A
As to the kind of experiment: Voltage-dependent block by intracellular PhTx, T389A. The method in brief:
as §1

The target in assay [4] is T4, V384A mutant CNGA1 channel (Bos taurus, UniProt Q00194, V384A).
T4 sequence (Q00194 1-690 V384A): T1 sequence (Q00194 1-690 E363Q) with Q363E, V384A
As to the kind of experiment: Voltage-dependent block by intracellular PhTx, V384A. In a few lines: as §1

The target in assay [5] is T5, I390A mutant CNGA1 channel (Bos taurus, UniProt Q00194, I390A).
T5 sequence (Q00194 1-690 I390A): T1 sequence (Q00194 1-690 E363Q) with Q363E, I390A
Briefly: Voltage-dependent block by intracellular PhTx, I390A. In a few lines: as §1

For assay [6], the target named is T6, I386A mutant CNGA1 channel (Bos taurus, UniProt Q00194, I386A).
T6 sequence (Q00194 1-690 I386A): T1 sequence (Q00194 1-690 E363Q) with Q363E, I386A
As to the kind of experiment: Voltage-dependent block by intracellular PhTx, I386A. The method in brief: as §1

Assay [7] concerns the target T7, wild-type (WT) CNGA1 channel (Bos taurus, UniProt Q00194).
T7 sequence (Q00194 1-690): T1 sequence (Q00194 1-690 E363Q) with Q363E
As to the kind of experiment: Voltage-dependent block by intracellular PhTx, wild type. The method in brief: as §1

A further assay concerns the target T8, wild-type CNGA1 channels (Bos taurus, UniProt Q00194).
T8 sequence (Q00194 1-690): T1 sequence (Q00194 1-690 E363Q) with Q363E

In assay [8] the target is T1, E363Q mutant CNGA1 channel.
Assay [9] relates to WT and E363Q CNGA1 channels. The following applies: fit of Eq. 1 to G-V relations 10 to 200 mV, WT and E363Q together.
[10] abbreviates: read-out: appKd, Boltzmann fit of I/Io at 10 µM intracellular PhTx.
[11] abbreviates: valence of block, Boltzmann fit.

Consider `[Mg+2]` [Mg^2+], for which the Ki (as a rule, the equilibrium dissociation constant of an inhibitor or competing ligand from its target) in [1] (read-out: estimated Ki, −120 mV, estimated from 37% reduction at 100 µM) is 170000 nM. Also, in assay [1] (−120 mV, 100 µM external Mg^2+), the “reduction of single-channel current amplitude” value was found to be 37%.
In the case of philanthotoxin [PhTx], the Kd in [2] (setting [10]) is 52000 nM; in [3] (setting [10]), 1600 nM; in assay [4] (setting [10]), 3500 nM; in [5] (setting [10]) it was 1200 nM; in assay [6] (setting [10]), 830 nM; in [7] (setting [10]), 1600 nM. Moreover, the Z came to 0.96 ± 0.02 in [2] (setting [11]); 2.25 ± 0.06 in [3] (setting [11]); 2.81 ± 0.09 in assay [4] (setting [11]); 2.67 ± 0.08 in assay [5] (setting [11]); 2.55 ± 0.07 in [6] (setting [11]); 2.48 ± 0.07 in [7] (setting [11]).
Consider `Nc1nc2c(ncn2[C@@H]2O[C@@H]3COP(=O)(O)O[C@H]3[C@H]2O)c(=O)[nH]1` [cGMP, cyclic GMP], for which the “valence factor of KL” value was 0.04 at wild-type CNGA1 channels and −0.1 in assay [8]. Further, the “Hill coefficient (n)” value on wild-type CNGA1 channels (common to −200 and 200 mV) turned out to be 1.48 ± 0.03; in assay [8] (common to 40 and 200 mV), 1.44 ± 0.01; in assay [9], 1.44 ± 0.06. The “variation of KL” value on wild-type CNGA1 channels (over 400 mV (−200 to 200 mV)) is recorded as “twofold”. For the same compound, in [9] (read-out: KL), the Kd came out at 78000 ± 4000 nM.
